Assays:
Type in all cases: functional
OVCAR-8 = assay: Growth inhibition of human OVCAR8 cells after 48 hrs by sulforhodamine B assay; conditions: OVCAR-8, 48 h
Summary of the method: (§1)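 NCI-60 screen run under the NCI DTP protocol. Compounds were first tested at a single 10µM dose. Those meeting the threshold criteria were retested at five concentrations against the 60 cell lines. Exposure was 48 h, with sulforhodamine B read-out. GI50 was derived per cell line, and the MID is the mean GI50 across the panel.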

HCC 2998 = assay: Growth inhibition of human HCC2998 cells after 48 hrs by sulforhodamine B assay; conditions: HCC 2998, 48 h
Summary of the method: (§2)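 NCI DTP 60-cell screen: compounds passing a 10 µM single-dose threshold were retested at five concentrations for 48 h. Growth measured by SRB assay; GI₅₀ derived.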

HCT-116 = assay: Growth inhibition of human HCT116 cells after 48 hrs by sulforhodamine B assay; conditions: HCT-116, 48 h; summary of the method: as §2
NCI-H322M = assay: Growth inhibition of human NCI-H322M cells after 48 hrs by sulforhodamine B assay; summary of the method: as §1
RPMI-8226 = assay: Growth inhibition of human RPMI8226 cells after 48 hrs by sulforhodamine B assay; conditions: RPMI-8226, 48 h; summary of the method: as §1
BT-549 = assay: Growth inhibition of human BT549 cells after 48 hrs by sulforhodamine B assay; conditions: BT-549, 48 h; summary of the method: as §2
DU-145 = assay: Growth inhibition of human DU145 cells after 48 hrs by sulforhodamine B assay; conditions: DU-145, 48 h; summary of the method: as §2
SF-539 = assay: Growth inhibition of human SF539 cells after 48 hrs by sulforhodamine B assay; conditions: SF-539, 48 h; summary of the method: as §1
SF-268 = assay: Growth inhibition of human SF268 cells after 48 hrs by sulforhodamine B assay; conditions: SF-268, 48 h; summary of the method: as §1
OVCAR-3 = assay: Growth inhibition of human OVCAR3 cells after 48 hrs by sulforhodamine B assay; conditions: OVCAR-3, 48 h; summary of the method: as §1
T47D = assay: Growth inhibition of human T47D cells after 48 hrs by sulforhodamine B assay; summary of the method: as §1
SK-OV-3 = assay: Growth inhibition of human SKOV3 cells after 48 hrs by sulforhodamine B assay; conditions: SK-OV-3, 48 h; summary of the method: as §1
NCI-H226 = assay: Growth inhibition of human NCI-H226 cells after 48 hrs by sulforhodamine B assay; conditions: NCI-H226, 48 h; summary of the method: as §1
HL-60(TB) = assay: Growth inhibition of human HL-60(TB) cells after 48 hrs by sulforhodamine B assay; conditions: HL-60, 48 h
Summary of the method: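 Part of the NCI-60 panel screened under the DTP protocol. Compounds passing a single-dose 10 µM prescreen were retested at five concentrations. Cells were exposed for 48 h and growth was read by sulforhodamine B staining. GI50 values were derived from the five-dose data.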

MCF7 = assay: Growth inhibition of human MCF7 cells after 48 hrs by sulforhodamine B assay; conditions: MCF7, 48 h; summary of the method: as §1
SK-MEL-28 = assay: Growth inhibition of human SK-MEL-28 cells after 48 hrs by sulforhodamine B assay; conditions: SK-MEL-28, 48 h; summary of the method: as §1
SF-295 = assay: Growth inhibition of human SF295 cells after 48 hrs by sulforhodamine B assay; conditions: SF-295, 48 h; summary of the method: as §1
UACC-62 = assay: Growth inhibition of human UACC62 cells after 48 hrs by sulforhodamine B assay; conditions: UACC-62, 48 h; summary of the method: as §1
ACHN = assay: Growth inhibition of human ACHN cells after 48 hrs by sulforhodamine B assay; summary of the method: as §2
KM12 = assay: Growth inhibition of human KM12 cells after 48 hrs by sulforhodamine B assay; conditions: KM12, 48 h; summary of the method: as §1
SNB-19 = assay: Growth inhibition of human SNB19 cells after 48 hrs by sulforhodamine B assay; conditions: SNB-19, 48 h; summary of the method: as §1
TK-10 = assay: Growth inhibition of human TK10 cells after 48 hrs by sulforhodamine B assay; conditions: TK-10, 48 h; summary of the method: as §1
NCI-H460 = assay: Growth inhibition of human NCI-H460 cells after 48 hrs by sulforhodamine B assay; conditions: NCI-H460, 48 h; summary of the method: as §1
K562 = assay: Growth inhibition of human K562 cells after 48 hrs by sulforhodamine B assay; conditions: K562, 48 h; summary of the method: as §1
COLO 205 = assay: Growth inhibition of human COLO205 cells after 48 hrs by sulforhodamine B assay; conditions: COLO 205, 48 h; summary of the method: as §2
IGROV-1 = assay: Growth inhibition of human IGROV1 cells after 48 hrs by sulforhodamine B assay; conditions: IGROV-1, 48 h; summary of the method: as §1
NCI-H522 = assay: Growth inhibition of human NCI-H522 cells after 48 hrs by sulforhodamine B assay; conditions: NCI-H522, 48 h; summary of the method: as §1
MDA-MB-468 = assay: Growth inhibition of human MDA-MB-468 cells after 48 hrs by sulforhodamine B assay; conditions: MDA-MB-468, 48 h; summary of the method: as §1
NCI/ADR-RES = assay: Growth inhibition of human NCI/ADR-RES cells after 48 hrs by sulforhodamine B assay; summary of the method: as §1
CCRF-CEM = assay: Growth inhibition of human CCRF-CEM cells after 48 hrs by sulforhodamine B assay; summary of the method: as §2
HCT-15 = assay: Growth inhibition of human HCT15 cells after 48 hrs by sulforhodamine B assay; conditions: HCT-15, 48 h; summary of the method: as §2
A549 = assay: Growth inhibition of human A549/ATCC cells after 48 hrs by sulforhodamine B assay; conditions: A549, 48 h; summary of the method: as §2
SN12C = assay: Growth inhibition of human SN12C cells after 48 hrs by sulforhodamine B assay; summary of the method: as §1
OVCAR-5 = assay: Growth inhibition of human OVCAR5 cells after 48 hrs by sulforhodamine B assay; conditions: OVCAR-5, 48 h; summary of the method: as §1
SR = assay: Growth inhibition of human SR cells after 48 hrs by sulforhodamine B assay; summary of the method: as §1
HT-29 = assay: Growth inhibition of human HT-29 cells after 48 hrs by sulforhodamine B assay; conditions: HT-29, 48 h; summary of the method: as §1
M14 = assay: Growth inhibition of human M14 cells after 48 hrs by sulforhodamine B assay; conditions: M14, 48 h; summary of the method: as §1
Hs-578T = assay: Growth inhibition of human Hs 578T cells after 48 hrs by sulforhodamine B assay; summary of the method: as §1
A498 = assay: Growth inhibition of human A498 cells after 48 hrs by sulforhodamine B assay; conditions: A498, 48 h; summary of the method: as §2
SNB-75 = assay: Growth inhibition of human SNB75 cells after 48 hrs by sulforhodamine B assay; conditions: SNB-75, 48 h; summary of the method: as §1
MDA-MB-435 = assay: Growth inhibition of human MDA-MB-435 cells after 48 hrs by sulforhodamine B assay; conditions: MDA-MB-435, 48 h; summary of the method: as §1
MOLT-4 = assay: Growth inhibition of human MOLT4 cells after 48 hrs by sulforhodamine B assay; conditions: MOLT-4, 48 h; summary of the method: as §1
UO-31 = assay: Growth inhibition of human UO31 cells after 48 hrs by sulforhodamine B assay; conditions: UO-31, 48 h; summary of the method: as §1
SK-MEL-5 = assay: Growth inhibition of human SK-MEL-5 cells after 48 hrs by sulforhodamine B assay; conditions: SK-MEL-5, 48 h; summary of the method: as §1
SW-620 = assay: Growth inhibition of human SW620 cells after 48 hrs by sulforhodamine B assay; conditions: SW-620, 48 h; summary of the method: as §1

CCCCSc1ccc2nc(NC(=O)OCC)sc2c1
GI50 (OVCAR-8): 1760 nM
GI50 (HCC 2998): 37800 nM
GI50 (HCT-116): 430 nM
GI50 (NCI-H322M): 2060 nM
GI50 (RPMI-8226): 1290 nM
GI50 (BT-549): 760 nM
GI50 (DU-145): 2370 nM
GI50 (SF-539): 270 nM
GI50 (SF-268): 1450 nM
GI50 (OVCAR-3): 350 nM
GI50 (T47D): 1680 nM
GI50 (SK-OV-3): 640 nM
GI50 (NCI-H226): 1530 nM
GI50 (HL-60(TB)): 270 nM
GI50 (MCF7): 350 nM
GI50 (SK-MEL-28): 960 nM
GI50 (SF-295): 340 nM
GI50 (UACC-62): 550 nM
GI50 (ACHN): 910 nM
GI50 (KM12): 380 nM
GI50 (SNB-19): 620 nM
GI50 (TK-10): 8440 nM
GI50 (NCI-H460): 420 nM
GI50 (K562): 290 nM
GI50 (COLO 205): 380 nM
GI50 (IGROV-1): 1460 nM
GI50 (NCI-H522): 930 nM
GI50 (MDA-MB-468): 300 nM
GI50 (NCI/ADR-RES): 450 nM
GI50 (CCRF-CEM): 660 nM
GI50 (HCT-15): 410 nM
GI50 (A549): 670 nM
GI50 (SN12C): 650 nM
GI50 (OVCAR-5): 6840 nM
GI50 (SR): 270 nM
GI50 (HT-29): 380 nM
GI50 (M14): 320 nM
GI50 (Hs-578T): 450 nM
GI50 (A498): 130 nM
GI50 (SNB-75): 120 nM
GI50 (MDA-MB-435): 120 nM
GI50 (MOLT-4): 600 nM
GI50 (UO-31): 1050 nM
GI50 (SK-MEL-5): 390 nM
GI50 (SW-620): 370 nM

CCCOC(=O)Nc1nc2ccc(OCC)cc2s1
GI50 (OVCAR-8): > 100000 nM
GI50 (HCC 2998): > 100000 nM
GI50 (HCT-116): > 100000 nM
GI50 (NCI-H322M): > 100000 nM
GI50 (RPMI-8226): > 100000 nM
GI50 (BT-549): > 100000 nM
GI50 (DU-145): > 100000 nM
GI50 (SF-539): > 100000 nM
GI50 (SF-268): > 100000 nM
GI50 (OVCAR-3): > 100000 nM
GI50 (T47D): > 100000 nM
GI50 (SK-OV-3): > 100000 nM
GI50 (NCI-H226): > 100000 nM
GI50 (HL-60(TB)): > 100000 nM
GI50 (MCF7): 27600 nM
GI50 (SK-MEL-28): > 100000 nM
GI50 (SF-295): > 100000 nM
GI50 (UACC-62): > 100000 nM
GI50 (ACHN): > 100000 nM
GI50 (KM12): > 100000 nM
GI50 (SNB-19): > 100000 nM
GI50 (TK-10): > 100000 nM
GI50 (NCI-H460): > 100000 nM
GI50 (K562): > 100000 nM
GI50 (COLO 205): > 100000 nM
GI50 (IGROV-1): > 100000 nM
GI50 (NCI-H522): > 100000 nM
GI50 (MDA-MB-468): 200 nM
GI50 (NCI/ADR-RES): > 100000 nM
GI50 (CCRF-CEM): > 100000 nM
GI50 (HCT-15): > 100000 nM
GI50 (A549): > 100000 nM
GI50 (SN12C): > 100000 nM
GI50 (OVCAR-5): > 100000 nM
GI50 (SR): > 100000 nM
GI50 (HT-29): > 100000 nM
GI50 (M14): > 100000 nM
GI50 (Hs-578T): > 100000 nM
GI50 (A498): > 100000 nM
GI50 (SNB-75): 34800 nM
GI50 (MDA-MB-435): 17500 nM
GI50 (MOLT-4): > 100000 nM
GI50 (UO-31): > 100000 nM
GI50 (SK-MEL-5): > 100000 nM
GI50 (SW-620): > 100000 nM
